Results as given in PMC10949176 (Clinical and Translational Science, 2024).
Where “and” joins values, the source holds several entries; their conditions need not be identical. Identical values can stand only once. Entries after “also recorded” stand apart in the source; their conditions may differ.

Experiments:
[1] = test system: CYP2B6 mRNA (marker of CAR); assay: mRNA induction in sandwich cultured hepatocytes; type: cell-based, human; details: RIS qualified donor HH1103, sandwich cultured hepatocytes, 48 h
[2] = test system: CYP3A4 mRNA (marker of PXR); assay: mRNA induction in sandwich cultured hepatocytes; type: cell-based, human; details: RIS qualified donor HH1103, sandwich cultured hepatocytes, 48 h
[3] = test system: CYP3A; assay: CYP3A activity in Hμrel with ARV-471; type: cell-based, human
[4] = test system: palbociclib sulfation; assay: Formation of palbociclib sulfate in Hμrel with ARV-471; type: cell-based, human
[5] = test system: palbociclib metabolic pathways in co‐culture human hepatocyte models; type: in vitro ADME
[6] = molecular target: T1, SULT2A1 (Homo sapiens, UniProt Q06520); assay: ARV-471 inhibition of recombinant SULT2A1; type: biochemical; details: rSULT2A1 IC50 (DHEAS formation)
T1 sequence (Q06520 1-285): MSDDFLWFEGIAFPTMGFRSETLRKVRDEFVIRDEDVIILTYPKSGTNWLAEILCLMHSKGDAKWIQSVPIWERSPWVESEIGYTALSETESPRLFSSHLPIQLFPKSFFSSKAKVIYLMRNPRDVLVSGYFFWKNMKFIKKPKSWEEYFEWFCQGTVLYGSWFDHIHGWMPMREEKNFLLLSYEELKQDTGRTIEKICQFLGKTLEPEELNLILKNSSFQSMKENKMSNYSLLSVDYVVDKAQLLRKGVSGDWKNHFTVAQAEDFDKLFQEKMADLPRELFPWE
Method in brief: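 Recombinant human SULT2A1 incubated with varying test compound concentrations. Read-out was formation of DHEAS, with IC50 derived from the concentration response. Mean of three.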

[7] = test system: palbociclib intrinsic clearance in Hμrel co‐culture hepatocytes; assay: Impact of ARV-471 on intrinsic clearance of palbociclib in Hμrel; type: in vitro ADME, human; details: at ~3 μM ARV‐471
[8] = molecular target: T1, SULT2A1; assay: ARV-471 inhibition of SULT2A1 in Hμrel; type: cell-based; details: Hμrel IC50 (DHEAS formation, SULT2A1), Hμrel model
Method in brief: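 Hμrel co-culture of mixed-gender, five-donor pooled hepatocytes, acclimated 24 h at 37°C, 5% CO₂, exposed to varying test compound concentrations. […] DHEAS formation was measured and IC50 derived. Mean of three.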

[9] = ref https://endpts.com/arvinas‐reports‐delay‐for‐pfizer‐partnered‐protein‐degradation‐program/, cited from earlier work
[10] = Preliminary reaction phenotyping of palbociclib in hepatocytes; type: in vitro ADME; details: novel approach (manuscript under preparation)
[11] = molecular target: UGT1A3 (Homo sapiens, UniProt P35503); assay: UGT inhibition in suspension human hepatocytes; type: cell-based; details: read-out: Ki,u HHEPs; UGT1A3, CDCA 2 μM, unbound
[12] = test system: recombinant SULT1A1; assay: Recombinant SULT inhibition by ABT, SULT1A1; type: biochemical; details: 1 mM ABT, raloxifene probe substrate, data not shown
[13] = molecular target: UGT1A4 (Homo sapiens, UniProt P22310); assay: UGT inhibition in suspension human hepatocytes; type: cell-based; details: read-out: Ki,u HHEPs; UGT1A4, TFP 1 μM, unbound
[14] = molecular target: UGT2B7 (Homo sapiens, UniProt P16662); assay: UGT inhibition in suspension human hepatocytes; type: cell-based; details: read-out: Ki,u HHEPs; UGT2B7, Zidovudine 100 μM, unbound
[15] = test system: recombinant SULT1C2; assay: Recombinant SULT inhibition by ABT, SULT1C2; type: biochemical; details: 1 mM ABT, raloxifene probe substrate, data not shown
[16] = molecular target: T1, SULT2A1; assay: Recombinant SULT inhibition by ABT, SULT2A1; type: biochemical; details: 1 mM ABT, raloxifene probe substrate, data not shown
[17] = molecular target: UGT1A6 (Homo sapiens, UniProt P19224); assay: UGT inhibition in suspension human hepatocytes; type: cell-based; details: UGT1A6, Serotonin 1715 μM, unbound
[18] = molecular target: UGT1A1 (Homo sapiens, UniProt P22309); assay: UGT inhibition in suspension human hepatocytes; type: cell-based; details: UGT1A1, β‐Estradiol 3 μM, unbound
[19] = molecular target: UGT2B15 (Homo sapiens, UniProt P54855); assay: UGT inhibition in suspension human hepatocytes; type: cell-based; details: read-out: Ki,u HHEPs; UGT2B15, Oxazepam 10 μM, unbound
[20] = molecular target: UGT1A9 (Homo sapiens, UniProt O60656); assay: UGT inhibition in suspension human hepatocytes; type: cell-based; details: read-out: Ki,u HHEPs; UGT1A9, Propofol 10 μM, unbound
[21] = test system: recombinant SULT1B1; assay: Recombinant SULT inhibition by ABT, SULT1B1; type: biochemical; details: 1 mM ABT, raloxifene probe substrate, data not shown
[22] = test system: recombinant SULT1E1; assay: Recombinant SULT inhibition by ABT, SULT1E1; type: biochemical; details: 1 mM ABT, raloxifene probe substrate, data not shown
[23] = test system: recombinant SULT1A3; assay: Recombinant SULT inhibition by ABT, SULT1A3; type: biochemical; details: 1 mM ABT, raloxifene probe substrate, data not shown
[24] = test system: recombinant SULT1C4; assay: Recombinant SULT inhibition by ABT, SULT1C4; type: biochemical; details: 1 mM ABT, raloxifene probe substrate, data not shown
[25] = test system: recombinant SULT2B1; assay: Recombinant SULT inhibition by ABT, SULT2B1; type: biochemical; details: 1 mM ABT, raloxifene probe substrate, data not shown
[26] = Hμrel, 1'hydroxylation of midazolam

UGT1A6, sequence (P19224 27-532): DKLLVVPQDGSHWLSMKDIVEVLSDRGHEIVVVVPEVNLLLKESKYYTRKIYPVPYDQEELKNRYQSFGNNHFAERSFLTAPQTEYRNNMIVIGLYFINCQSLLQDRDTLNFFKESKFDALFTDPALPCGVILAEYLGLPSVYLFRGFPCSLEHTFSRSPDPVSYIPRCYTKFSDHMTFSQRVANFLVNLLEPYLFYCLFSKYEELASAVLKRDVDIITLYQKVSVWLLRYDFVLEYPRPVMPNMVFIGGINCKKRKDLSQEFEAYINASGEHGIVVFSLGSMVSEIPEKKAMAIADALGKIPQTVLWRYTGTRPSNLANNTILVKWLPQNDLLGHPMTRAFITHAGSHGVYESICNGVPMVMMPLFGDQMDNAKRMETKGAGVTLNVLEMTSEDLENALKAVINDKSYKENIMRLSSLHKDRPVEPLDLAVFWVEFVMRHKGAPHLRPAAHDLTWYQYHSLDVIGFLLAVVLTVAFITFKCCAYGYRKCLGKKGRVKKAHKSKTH
UGT1A4, sequence (P22310 29-534): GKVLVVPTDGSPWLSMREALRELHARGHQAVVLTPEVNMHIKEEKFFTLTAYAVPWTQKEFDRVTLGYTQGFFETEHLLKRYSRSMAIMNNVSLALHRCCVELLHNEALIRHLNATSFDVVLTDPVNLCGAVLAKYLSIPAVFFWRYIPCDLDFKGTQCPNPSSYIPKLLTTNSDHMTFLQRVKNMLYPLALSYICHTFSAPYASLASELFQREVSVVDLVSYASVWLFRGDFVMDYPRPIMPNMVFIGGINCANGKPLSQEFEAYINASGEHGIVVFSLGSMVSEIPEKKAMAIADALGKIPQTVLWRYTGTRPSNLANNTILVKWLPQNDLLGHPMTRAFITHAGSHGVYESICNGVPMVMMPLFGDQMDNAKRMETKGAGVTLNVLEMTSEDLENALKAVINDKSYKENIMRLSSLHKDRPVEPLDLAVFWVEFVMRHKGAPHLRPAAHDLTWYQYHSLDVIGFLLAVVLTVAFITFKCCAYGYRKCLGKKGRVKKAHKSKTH
UGT1A9, sequence (O60656 26-530): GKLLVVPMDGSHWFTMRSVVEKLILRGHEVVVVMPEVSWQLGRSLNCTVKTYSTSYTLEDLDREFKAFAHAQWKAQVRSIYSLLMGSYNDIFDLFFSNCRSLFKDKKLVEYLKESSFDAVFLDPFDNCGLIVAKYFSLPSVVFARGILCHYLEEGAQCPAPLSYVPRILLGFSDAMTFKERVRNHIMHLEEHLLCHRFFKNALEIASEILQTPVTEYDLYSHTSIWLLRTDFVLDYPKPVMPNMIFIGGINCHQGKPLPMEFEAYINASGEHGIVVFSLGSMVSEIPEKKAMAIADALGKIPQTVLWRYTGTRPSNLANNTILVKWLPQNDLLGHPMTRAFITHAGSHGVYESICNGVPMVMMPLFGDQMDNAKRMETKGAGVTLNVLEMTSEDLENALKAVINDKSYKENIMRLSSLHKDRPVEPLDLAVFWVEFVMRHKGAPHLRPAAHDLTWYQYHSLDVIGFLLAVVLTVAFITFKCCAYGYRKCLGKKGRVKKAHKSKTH
UGT1A1, sequence (P22309 26-533): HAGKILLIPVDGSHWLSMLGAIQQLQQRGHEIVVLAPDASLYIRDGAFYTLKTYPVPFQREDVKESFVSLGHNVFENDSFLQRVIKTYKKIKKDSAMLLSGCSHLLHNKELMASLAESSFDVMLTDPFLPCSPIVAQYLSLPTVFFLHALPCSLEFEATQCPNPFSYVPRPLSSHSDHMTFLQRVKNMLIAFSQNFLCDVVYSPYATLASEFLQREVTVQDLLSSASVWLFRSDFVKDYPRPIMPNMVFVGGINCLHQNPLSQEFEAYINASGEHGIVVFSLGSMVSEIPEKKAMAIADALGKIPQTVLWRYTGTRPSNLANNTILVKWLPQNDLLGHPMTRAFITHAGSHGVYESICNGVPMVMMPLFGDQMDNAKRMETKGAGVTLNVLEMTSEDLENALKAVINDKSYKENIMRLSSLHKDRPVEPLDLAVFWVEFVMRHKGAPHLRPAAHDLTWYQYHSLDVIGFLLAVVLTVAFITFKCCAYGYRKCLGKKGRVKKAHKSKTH
UGT2B7, sequence (P16662 24-529): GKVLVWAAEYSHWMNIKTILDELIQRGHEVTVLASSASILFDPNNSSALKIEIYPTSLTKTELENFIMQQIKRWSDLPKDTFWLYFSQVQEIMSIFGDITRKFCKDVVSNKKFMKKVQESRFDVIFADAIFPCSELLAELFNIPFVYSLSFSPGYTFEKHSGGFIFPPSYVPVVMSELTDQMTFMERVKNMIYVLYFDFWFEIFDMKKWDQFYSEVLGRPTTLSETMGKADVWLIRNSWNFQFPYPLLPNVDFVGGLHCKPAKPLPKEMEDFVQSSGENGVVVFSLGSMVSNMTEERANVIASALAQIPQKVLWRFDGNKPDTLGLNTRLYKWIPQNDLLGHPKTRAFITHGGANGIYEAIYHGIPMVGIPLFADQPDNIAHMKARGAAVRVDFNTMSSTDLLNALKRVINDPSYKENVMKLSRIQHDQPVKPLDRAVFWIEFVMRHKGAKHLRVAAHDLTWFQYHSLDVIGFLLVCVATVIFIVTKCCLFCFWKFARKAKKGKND
UGT2B15, sequence (P54855 24-530): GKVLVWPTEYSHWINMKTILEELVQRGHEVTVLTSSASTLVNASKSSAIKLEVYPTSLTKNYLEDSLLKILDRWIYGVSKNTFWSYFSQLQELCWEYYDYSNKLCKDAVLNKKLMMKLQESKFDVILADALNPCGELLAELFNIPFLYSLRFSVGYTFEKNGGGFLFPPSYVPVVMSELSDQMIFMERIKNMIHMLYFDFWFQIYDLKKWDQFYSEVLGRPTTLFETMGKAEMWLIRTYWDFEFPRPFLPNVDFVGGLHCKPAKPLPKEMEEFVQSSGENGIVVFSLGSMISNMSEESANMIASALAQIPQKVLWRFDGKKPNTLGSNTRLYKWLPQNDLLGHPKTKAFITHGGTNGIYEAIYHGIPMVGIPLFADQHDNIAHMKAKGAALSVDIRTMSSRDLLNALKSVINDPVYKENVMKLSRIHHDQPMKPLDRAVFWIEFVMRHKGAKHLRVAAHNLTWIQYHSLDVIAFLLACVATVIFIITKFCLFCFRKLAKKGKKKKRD
UGT1A3, sequence (P35503 29-534): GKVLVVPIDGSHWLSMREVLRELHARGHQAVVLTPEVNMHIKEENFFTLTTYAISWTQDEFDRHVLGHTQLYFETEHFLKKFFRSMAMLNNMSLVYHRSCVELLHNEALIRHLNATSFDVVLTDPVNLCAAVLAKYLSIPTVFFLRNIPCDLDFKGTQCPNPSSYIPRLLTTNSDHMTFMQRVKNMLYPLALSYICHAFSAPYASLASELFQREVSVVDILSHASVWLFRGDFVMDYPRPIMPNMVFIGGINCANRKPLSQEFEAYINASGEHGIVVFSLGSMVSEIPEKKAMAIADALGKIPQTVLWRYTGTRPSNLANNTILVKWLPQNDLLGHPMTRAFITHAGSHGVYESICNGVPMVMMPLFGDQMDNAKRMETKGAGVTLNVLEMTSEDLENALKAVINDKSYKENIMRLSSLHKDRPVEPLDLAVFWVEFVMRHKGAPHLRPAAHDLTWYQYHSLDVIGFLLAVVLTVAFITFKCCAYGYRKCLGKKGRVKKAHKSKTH

With `C=C[C@H]1C[N@@]2CC[C@H]1C[C@@H]2[C@@H](O)c1ccnc2ccc(OC)cc12` [quinidine] the “CYP2B6 induction (result in words)” value [1] was “did not induce”.
In the case of `CC(=O)N1CCN(c2ccc(OCC3COC(Cn4ccnc4)(c4ccc(Cl)cc4Cl)O3)cc2)CC1` (stereo not shown) [ketoconazole], the “CYP3A4 induction Emax” value [2] is reported as 2 fold.
In the case of `O=C1CC[C@H](N2Cc3cc(N4CCN(CC5CCN(c6ccc([C@@H]7c8ccc(O)cc8CC[C@@H]7c7ccccc7)cc6)CC5)CC4)ccc3C2=O)C(=O)N1` [ARV-471], the “direct inhibition of CYP3A activity” value [3, 26] is reported as “no direct inhibition; also recorded: no direct or time‐dependent inhibition”, the “time‐dependent inhibition of CYP3A” value [3, 26] is reported as “no direct or time‐dependent inhibition” and the “Emax, increase in midazolam activity (CYP3A induction)” value ([3]; Hμrel, concentration and time‐dependent increase) is reported as 3.8 fold. The EC50 ([3]; human, Hμrel co-culture hepatocytes, probe midazolam (1'-hydroxylation)) was 0.00025 mM, the “effect on palbociclib sulfation over the time course” value [4] was “apparent activation” and the “glucuronide metabolism of palbociclib” value ([5]; Hμrel and TruVivo, 5 μM palbociclib, 20 μM ARV‐471) was “completely inhibited”. For the same compound, the “inhibition of metabolic clearance accounted for by glucuronide metabolism” value ([5]; based on MS ionization and summed metabolite area ratios, 20 μM ARV‐471) was “up to 50%”, the IC50 [6] was > 0.035 mM and the “increase in palbociclib exposure recapitulated from Clint inhibition” value [7] was 50%. The IC50 [8] was > 0.035 mM, the “increase in palbociclib exposure (area under the curve)” value ([9]; co‐administration of palbociclib with ARV‐471, phase Ib) was ~ 50% and 50% and the “adverse event with increased palbociclib exposure” value ([9]; palbociclib with ARV‐471, phase Ib) was “grade 3/4 neutropenia”.
For `CC(=O)c1c(C)c2cnc(Nc3ccc(N4CCNCC4)cn3)nc2n(C2CCCC2)c1=O` [palbociclib], the “Clint at 5 μM compared with 0.045 μM” value ([5]; co-culture hepatocytes, suggesting saturation of metabolic clearance) was “reduced” and the “share of palbociclib clearance by glucuronidation” value [10] was 25%–30%.
In the case of `Nn1nnc2ccccc21` [ABT, Aminobenzotriazole], the Ki [11] is reported as 6.03 mM, the “inhibition of SULT1A1” value [12] is reported as “No significant inhibition” and the Ki [13] is reported as 2.52 mM. The Ki [14] was 5.45 mM, the “inhibition of SULT1C2” value [15] was “No significant inhibition” and the “inhibition of SULT2A1” value [16] was “No significant inhibition”. For the same compound, the “Ki,u HHEPs” value [17] was “No inhibition”, the “Ki,u HHEPs” value [18] was “No inhibition” and the Ki [19] was > 20 mM. The Ki [20] was 4.58 mM, the “inhibition of SULT1B1” value [21] was “No significant inhibition” and the “inhibition of SULT1E1” value [22] was “No significant inhibition”. For the same compound, the “inhibition of SULT1A3” value [23] was “No significant inhibition”, the “inhibition of SULT1C4” value [24] was “No significant inhibition” and the “inhibition of SULT2B1” value [25] was “No significant inhibition”.
